Converted amounts (≈) assume the structure as drawn.
Key:
Vero [1] = test: Compound was evaluated for cytotoxicity against stationary Vero cells using MTT assay; assay type: functional; conditions: Chlorocebus sabaeus
Method in brief: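 Stationary Vero cells exposed to drug for 3 days. Viability read by MTT assay against untreated controls. CC50 taken as the concentration (μg/mL) giving 50% loss of viability. ">" means 50% was not reached at the highest concentration tested.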

Nucleic Acid = test: Concentration required to reduce the viral DNA in infected cells to 50% of untreated infected controls.; assay type: functional, cell-based; conditions: Duck hepatitis B virus
Method in brief: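 Confluent primary hepatocyte cultures from chronically DHBV-infected Pekin ducks treated with drug. Viral DNA in cells measured against untreated infected controls. EC50 in μg/mL. Three independent experiments, with the range of EC50 reported.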

Vero [2] = test: Concentration required to inhibit plaque formation by HSV-1 strain KOS (TK+) in monolayers of vero cells; assay type: functional, cell-based; conditions: Chlorocebus sabaeus
Method in brief: (§1)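 Vero cells seeded one day ahead. Infected with HSV-1 KOS (TK+) or TK-deficient KOSSB at ~100 PFU/well for 1 h at 37 °C. Inoculum replaced by medium with serial drug dilutions in duplicate, then refined by 1:2 dilutions. Acyclovir control at 5 and 1 μg/mL (TK+) or 50, 25, 10, 1 μg/mL (TK−). After 48 h at 37 °C, fixed with methanol and Giemsa-stained. Plaques counted against no-drug wells for EC50.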

Vero [3] = test: Concentration required to inhibit plaque formation by HSV-1 strain KOSSB (TK-) in monolayers of vero cells; assay type: functional, cell-based; conditions: Chlorocebus sabaeus; method in brief: as §1
Duck hepatitis B virus = test: Percent inhibition of viral DNA in the presence of 10 ug/mL compound compared to untreated infected controls in duck hepatocytes
Homo sapiens [4] = species: Homo sapiens; test: Concentration required to reduce the proliferation of PHA stimulated human peripheral blood T lymphocytes; assay type: functional
Method in brief: (§2)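 Fresh human peripheral blood T lymphocytes stimulated with PHA and grown with drug. Cellular DNA synthesis followed by [methyl-3H]thymidine incorporation. Value is the concentration (μg/mL) reducing proliferation to 50% of untreated PHA-stimulated controls. Tested up to 50 μg/mL.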

Homo sapiens [5] = species: Homo sapiens; test: Concentration required to reduce the proliferation of PHA stimulated human peripheral blood T lymphocytes to 50% of untreated PHA Stimulated control; assay type: functional; method in brief: as §2

Row | SMILES | CC50 (Vero [1]) | EC50 (Nucleic Acid) | EC50 (Vero [2]) | EC50 (Vero [3]) | Inhibition (Duck hepatitis B virus) | IC50 (Homo sapiens [4]) | IC50 (Homo sapiens [5])
1 | C=Cc1cn(CCC(CO)CO)c(=O)[nH]c1=O | > 100 µg/mL | 3 µg/mL (≈ 12.5 µM) | > 25 µg/mL | > 50 µg/mL | 77.5% | > 50 µg/mL | –
2 | C=Cc1cn(COCCO)c(=O)[nH]c1=O | > 100 µg/mL | > 10 µg/mL | > 25 µg/mL | > 50 µg/mL | 40.6% | > 50 µg/mL | –
3 | C=Cc1cn(COC(CO)CO)c(=O)[nH]c1=O | > 100 µg/mL | 1 µg/mL (≈ 4.13 µM) | > 25 µg/mL | > 50 µg/mL | 81% | > 50 µg/mL | –
4 | Nc1ccn([C@@H]2CSC(CO)O2)c(=O)n1 (single isomer, unassigned) [LAMIVUDINE] | > 100 µg/mL | 0.01 µg/mL (≈ 0.0436 µM) | – | – | 96% | – | > 50 µg/mL
5 | Nc1nc2c(ncn2COCCO)c(=O)[nH]1 [ACYCLOVIR] | > 100 µg/mL | – | 0.5 µg/mL (≈ 2.22 µM) | 40 µg/mL (≈ 178 µM) | – | – | –
6 | Nc1nc2c(ncn2COC(CO)CO)c(=O)[nH]1 [GANCICLOVIR] | – | 1.5 µg/mL (≈ 5.88 µM) | – | – | – | – | –
7 | Nc1nc(O)c2ncn(CCC(CO)CO)c2n1 [PENCICLOVIR] | – | 0.3 µg/mL (≈ 1.18 µM) | – | – | – | – | –
